Assay results reported in paper PMC3191534 (Translational stroke research, 2011).
Entries after “also recorded” stand apart in the source; their conditions may differ. Like-named read-outs stand apart in the source and are kept apart here. Marks after values point to notes of the source that are not given here.

Assays:
[1] = test system: Salmonella typhimurium TA989; experiment: Ames genotoxicity test, TA989; assay type: cell-based
[2] = test system: Salmonella typhimurium TA100; experiment: Ames genotoxicity test, TA100; assay type: cell-based
[3] = Metabolic stability in human and animal liver microsomes, stated across species; assay type: in vitro ADME, dog, rat, mouse
HT22 hippocampal neurons = experiment: In vitro ischemia assay; assay type: cell-based
Summary of the method: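 HT22 cells were grown in DMEM with 10% FCS and seeded at 5×10^3 cells/well. Next day they were switched to DMEM with 7.5% DFCS and given 20 μM iodoacetic acid ± test compound for 2 h, then fresh IAA-free medium with compound for 20 h. MTT (5 μg/ml) ran 4 h at 37°C, was solubilised in 50% DMF/20% SDS pH 4.7, and A570 was read next day. Runs were done ≥3 times in triplicate; ANOVA/Bonferroni.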

HT22 cells [4] = experiment: Oxidative glutamate toxicity; assay type: cell-based
Summary of the method: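 HT22 cells (DMEM, 10% FCS) were given the test compound, then 5 mM glutamate 30 min later to deplete GSH. Cell survival was measured 24 h after glutamate. Experiments were repeated at least three times in triplicate, shown as mean ± SD, and analysed by ANOVA with Bonferroni's test (P<0.05).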

HT22 hippocampal cells = experiment: HT22 neuroprotection, IAA or oxidative glutamate toxicity assays stated together; assay type: cell-based; settings: read-out: EC50, neuroprotection, either IAA or oxidative glutamate toxicity assay
HT22 cells [5] = experiment: HT22 cell ATP content in the in vitro ischemia assay; assay type: cell-based; settings: 20 μM IAA; highest dose tested (10 μM)
[6] = test system: H4IIE rat hepatoma cell line; experiment: CeeTox analysis, cellular toxicity panel; assay type: cell-based
P-glycoprotein (PgP) = experiment: P-glycoprotein; assay type: cell-based, rat; settings: 50 μM
Summary of the method: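 H4IIE cells were exposed to the test compound at a single concentration (50 μM), with and without the PgP inhibitor cyclosporin A. Toxicity was measured by MTT assay and expressed as % control for each condition. The % difference was taken as the PgP interaction measure. The compound came from a DMSO stock, with a DMSO control, in a blinded contract CeeTox study.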

[7] = dog, microsomes
[8] = human, microsomes
[9] = microsomes
[10] = rat, microsomes
[11] = test system: free radical-induced peroxidation; settings: in vitro; cited from earlier work
[12] = test system: rat intraluminal suture stroke model; settings: cited from earlier work
[13] = rat, in vivo; cited from earlier work
[14] = oxidative glutamate toxicity assay

Compound: Nc1ccc2cc3ccccc3cc2c1 [2-aminoanthracene, reference compound]
- Mean no. of positive wells ([1]; TA989+S9, positive control): 48.00
- Mean no. of positive wells ([1]; TA989−S9, positive control): 36.00
- Mean no. of positive wells ([2]; TA100+S9, positive control): 48.00
- Mean no. of positive wells ([2]; TA100−S9, positive control): 48.00

Compound: C[C@]12CC[C@H]3[C@@H](CCC4=CC(=O)CC[C@@]43C)[C@@H]1CC[C@@H]2O [testosterone, reference compound]
- half-life ([3]; human): 10 to 32 min

Compound: Stilbazulenyl nitrone [STAZN]
- increase in survival (HT22 hippocampal neurons; IAA assay): 621%
- maximal level of protection, of total cell survival (HT22 hippocampal neurons; IAA assay): approximately 60%
- EC50 (HT22 hippocampal neurons; read-out: EC50, neuroprotection in the IAA assay, estimated, 20 μM IAA, HT22 cells): ~1 µM
- concentration at which significance was first achieved (HT22 cells [4]; 5 mM glutamate, HT22 cells): 5 µM
- increase in survival (HT22 cells [4]; [14]): 416%
- maximal level of protection, of total cell survival (HT22 cells [4]; [14]): ~52%
- EC50 (HT22 hippocampal cells): 1 to 5 µM
- effect on IAA-induced ATP loss (HT22 cells [5]): significantly attenuate IAA-induced ATP loss
- decrease in cellular ATP content ([6]; H4IIE cells, 300 μM): ~35%
- ATP TC50 ([6]; H4IIE cells, 24 h): >300 µM
- Cell number TC50 ([6]; H4IIE cells, 24 h): >300 µM
- MTT TC50 ([6]; H4IIE cells, 24 h): >300 µM
- MemTox TC50 ([6]; H4IIE cells, 24 h): >300 µM
- Total GSH TC50 ([6]; H4IIE cells, 24 h): >300 µM
- TC50 for all general toxicity measures ([6]; H4IIE cells, 24 h, all assays): > 300 µM
- Membrane lipid peroxidation ([6]; H4IIE cells, measured as 8-isoprostane): 0
- therapeutic safety window (efficacy/toxicity ratio) ([6]; in vitro, HT22 EC50 vs CeeTox toxicity): 60–150 fold
- interaction with PgP transporters (P-glycoprotein (PgP)): low-level interaction
- % Control (compound + CSA) (P-glycoprotein (PgP); MTT, H4IIE cells, with cyclosporin A): 83.4%
- % Control (compound) (P-glycoprotein (PgP); MTT, H4IIE cells, without CSA): 100.3%
- % Difference (P-glycoprotein (PgP); without vs with CSA): 16.9%
- half-life [3]: 60 to 78 min
- Mean no. of positive wells ([1]; TA989+S9, .001963 mg/ml): 2.33
- Mean no. of positive wells ([1]; TA989+S9, .003906 mg/ml): 1.33
- Mean no. of positive wells ([1]; TA989+S9, .007813 mg/ml): 5.00
- Mean no. of positive wells ([1]; TA989+S9, .015625 mg/ml): 3.00
- Mean no. of positive wells ([1]; TA989+S9, .03125 mg/ml): 4.00
- Mean no. of positive wells ([1]; TA989+S9, .0625 mg/ml): 2.33
- mutagenicity (Ames test outcome) ([1]; TA989, with or without S9, up to 0.0625 mg/ml (0.106 mM)): lack of mutagenicity; also recorded: not mutagenic
- Mean no. of positive wells ([1]; TA989−S9, .001963 mg/ml): 1.33
- Mean no. of positive wells ([1]; TA989−S9, .003906 mg/ml): 1.33
- Mean no. of positive wells ([1]; TA989−S9, .007813 mg/ml): 0.33
- Mean no. of positive wells ([1]; TA989−S9, .015625 mg/ml): 0.67
- Mean no. of positive wells ([1]; TA989−S9, .03125 mg/ml): 0.00
- Mean no. of positive wells ([1]; TA989−S9, .0625 mg/ml): 0.67
- Mean no. of positive wells ([2]; TA100+S9, .001963 mg/ml): 7.33
- Mean no. of positive wells ([2]; TA100+S9, .003906 mg/ml): 6.33
- Mean no. of positive wells ([2]; TA100+S9, .007813 mg/ml): 6.67
- Mean no. of positive wells ([2]; TA100+S9, .015625 mg/ml): 6.33
- Mean no. of positive wells ([2]; TA100+S9, .03125 mg/ml): 10.67
- Mean no. of positive wells ([2]; TA100+S9, .0625 mg/ml): 8.67
- mutagenicity (Ames test outcome) ([2]; TA100, with or without S9, up to 0.0625 mg/ml (0.106 mM)): lack of mutagenicity; also recorded: not mutagenic
- Mean no. of positive wells ([2]; TA100−S9, .001963 mg/ml): 5.00
- Mean no. of positive wells ([2]; TA100−S9, .003906 mg/ml): 3.67
- Mean no. of positive wells ([2]; TA100−S9, .007813 mg/ml): 6.33
- Mean no. of positive wells ([2]; TA100−S9, .015625 mg/ml): 7.33
- Mean no. of positive wells ([2]; TA100−S9, .03125 mg/ml): 5.00
- Mean no. of positive wells ([2]; TA100−S9, .0625 mg/ml): 5.67
- Half-life t1/2 [7]: 71 min
- Percent remaining of initial compound ([7]; 10 min): 56.2%
- Percent remaining of initial compound ([7]; 20 min): 65.5%
- Percent remaining of initial compound ([7]; 0.5 h): 54.5%
- Percent remaining of initial compound ([7]; 1 h): 47.6%
- drug metabolized ([7]; 1 h): approximately 50%
- Half-life t1/2 [8]: 78 min
- Percent remaining of initial compound ([8]; 10 min): 57.7%
- Percent remaining of initial compound ([8]; 20 min): 39.7%
- Percent remaining of initial compound ([8]; 0.5 h): 46.9%
- Percent remaining of initial compound ([8]; 1 h): 49.1%
- drug metabolized ([8]; 1 h): approximately 50%
- Half-life t1/2 [9]: < 10 min
- Half-life t1/2, calculated value in parentheses ([9]; mouse): 27 min
- Percent remaining of initial compound ([9]; mouse, 10 min): 17.2%
- Percent remaining of initial compound ([9]; mouse, 20 min): 19.8%
- Percent remaining of initial compound ([9]; mouse, 0.5 h): 10.0%
- Percent remaining of initial compound ([9]; mouse, 1 h): 13.8%
- drug metabolized ([9]; mouse, 1 h): 86%
- Half-life t1/2 [10]: > 60 min
- Half-life t1/2, calculated value in parentheses [10]: 95 min
- Percent remaining of initial compound ([10]; 10 min): 82.4%
- Percent remaining of initial compound ([10]; 20 min): 76.6%
- Percent remaining of initial compound ([10]; 0.5 h): 80.3%
- drug metabolized ([10]; 0.5 h): 20%
- Percent remaining of initial compound ([10]; 1 h): 122 ^d %
- potency relative to NXY-059 at inhibiting free radical-induced peroxidation [11]: 300 times
- effect on behavior [12]: improved behavior measured up to 30 days following ischemia
- effect on infarct volume [12]: reduced infarct volume in a dose- and time-dependent manner
- neuroprotective doses, times lower than NXY-059 [12]: 300–600 times
- circulating half-life t1/2, first phase of biexponential decline in blood levels [13]: 28 min
